An excerpt weighted towards active compounds, which were near 2.2% of everything screened.
SMARCA2 act: activators of SMARCA2 function; MG213 cells, MMTV-luciferase reporter, dexamethasone, overnight; activation, % at 9.1 µM; 1% of 370,000 active; in the data active means activation above about 7.8%;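 further: 0% = vehicle wells and 100% = reference activator wells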
NR2E3 ag-1: activates human NR2E3 receptor. inhibition of corepressor binding, % at 3.98 µM. Q9Y5X4. AID 602229. CHO-S Gal4-NCOR/VP16-NR2E3 two-hybrid, luciferase. 0.35% of 360,000 active;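 active means inhibition above the mean of all tested compounds plus 3 SD, cut at about 70% in these data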;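 further: 0% = DMSO with NR2E3 transfected cells and 100% = cells lacking NR2E3 construct; higher means lower luciferase signal from less NR2E3 corepressor binding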
NR2F2 inh: blocks human COUP-TFII nuclear receptor; P24468; HEK293T NGFI-A luciferase reporter, luminescence; inhibition, % at 8.6 µM; 0.7% of 370,000 active; AID 686940;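 active means inhibition above a per-plate cutoff, mean inhibition of test wells between control levels plus 3 SD, cut at about 38% in these data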;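 further: cells cotransfected with COUP-TFII expression vector driving the NGFI-A reporter; 0% = median of COUP-TF2 test wells and 100% = reporter-only cells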
GalR3 antag: antagonists of human GalR3 | O60755 | HEK293 GalR3-CNG cAMP membrane potential fluorescence; galR3 body fused to GalR1 C-terminus | inhibition, % at 3 µM | 0.44% of 360,000 active | AID 651719;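 active means inhibition above the screen-wide average plus 3 SD, cut at about 13% in these data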;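 further: forskolin and galanin both at EC90 stimulate the cells; cAMP rise reported by CNG channel membrane potential dye signal; 0% = forskolin plus galanin with DMSO and 100% = forskolin alone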
Target sequence (O60755 1-299 limits assumed): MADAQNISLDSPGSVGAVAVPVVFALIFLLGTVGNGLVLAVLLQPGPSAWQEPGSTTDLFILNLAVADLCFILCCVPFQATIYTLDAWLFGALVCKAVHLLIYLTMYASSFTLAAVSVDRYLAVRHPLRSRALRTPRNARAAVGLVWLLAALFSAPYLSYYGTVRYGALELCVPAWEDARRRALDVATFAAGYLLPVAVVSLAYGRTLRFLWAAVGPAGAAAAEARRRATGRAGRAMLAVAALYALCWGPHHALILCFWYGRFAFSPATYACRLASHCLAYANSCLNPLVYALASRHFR
NR2E3 ag-2: NR2E3 (human) agonism; Q9Y5X4; GST-NR2E3/biotin-RetCOR TR-FRET, 1536-well; inhibition of corepressor binding, % at 4.78 µM; 0.12% of 320,000 active;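 active means percent inhibition above the cutoff of mean plus 3 SD of all tested compounds, set per screening campaign, cut at about 20% in these data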;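 further: 0% = DMSO wells and 100% = biotin wells as full block of FRET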
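System: GST-NR2E3 and biotin-RetCOR proteins; probe or stimulus: 7 nM biotin-RetCOR; doses: compound at 4.8 µM, single dose; schedule: Compound–protein incubation for 5 h at 4 °C; detection: time-resolved FRET; read-out: percent inhibition; controls: biotin wells as high control, 0.6% DMSO wells as low control; format: 1536-well plates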
GalR3 conf: GalR3 (human) antagonism, confirmation; inhibition, % at 3 µM; shares compounds with GalR3 antag; AID 652245; 59% of 1,600 active; HEK293 GalR3 CNG cAMP biosensor, membrane potential fluorescence; galR3 fused to GalR1 carboxy tail; challenged with forskolin and galanin at EC90;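 active means inhibition above the primary screen's cutoff, the mean inhibition of all screened compounds plus 3 SD, cut at about 13% in these data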;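 further: 0% = forskolin plus galanin and 100% = forskolin alone with DMSO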
CNG parental: counter-screen for GalR3 antagonists: nonspecific agonists in parental HEK-CNG cells. HEK293-CNG parental cells, cAMP membrane potential fluorescence; normalised: DMSO wells 0%, forskolin wells 100%. shares compounds with GalR3 antag. activation, % at 3 µM. AID 652268. 10% of 1,600 active; in the data active means activation above about 1.3%
* marks the source's active call; other numbers are inactive results; . = not tested or not shown.

SMILES	SMARCA2 act	NR2E3 ag-1	NR2F2 inh	GalR3 antag	NR2E3 ag-2	GalR3 conf	CNG parental
COc1ccc(Nc2nc(Cl)nc(NCCO)n2)cc1	-4	-2	-3	20*	2	-1	0
O=C(O)COn1c(-c2ccc(Cl)cc2)nc2ccc(Cl)cc21	2	-132	-52	30*	-4	14*	0
C/C(=C/C(=O)Nc1cccc(F)c1)N1CCCC1	0	2	7	17*	5	0	0
C=CCNc1ncnc2c1ncn2C1OC(CO)C(O)C1O (centres undefined)	2	-1	-20	99*	3	99*	1
COc1cc(C2NC(=O)NC(C)=C2C(=O)OCc2ccc(C)cc2)cc(OC)c1O (centres undefined)	1	-22	9	15*	0	14*	0
COc1ccccc1CNC(=S)NC1CCCCC1	-4	-13	-3	14*	-1	12	0
O=C1N=c2ccccc2=C1c1sc(Nc2cccc(O)c2)nc1O	6	-48	-14	-12	2	.	.
CC(=Nc1ccc(O)cc1)c1sc2ccccc2c1O	1	-93	-61	0	-1	.	.
O=C(C(=O)N1CCN(c2ccc(F)cc2)CC1)N1CCCCC1	-6	15	-2	18*	1	1	0
CC[n+]1ccc(/C=C2\Sc3ccccc3N2CCCS(=O)(=O)[O-])c2ccccc21	-4	-44	10	-7	2	.	.
COc1ccc(OC)c(S(=O)(=O)N2CCCCC2C(=O)N2CCN(c3ccccn3)CC2)c1 (centres undefined)	-4	-26	-4	14*	2	4	0
Cc1ccccc1-c1nnn(CC(=O)Nc2ccc3c(c2)OCCO3)n1	1	-25	1	16*	2	19*	1
COC(=O)[C@]12C[C@H](CC(=O)NCc3cccc4ccccc34)C(=O)N(Cc3ccco3)C1=C[C@H](C(C)C)O[C@@H]2C1CC1	-5	.	3	.	.	.	.
COc1ccccc1OCC(=O)NCCC1=CCCCC1	-2	0	4	.	3	3	0
Cc1ccc(-n2c(=O)cc(N3CCN(C(=O)c4ccco4)CC3)[nH]c2=O)cc1	-1	-23	-46	15*	2	0	0
O=C(CSc1nc2ccccc2[nH]1)Nc1c(F)cccc1F	-4	13	-5	-1	3	.	.
COCCOC(=O)c1c(NC(=O)CN2c3ccccc3CC2C)sc(C(N)=O)c1C (centres undefined)	-4	-21	21	17*	-1	10	1
COc1ccc(C2=Nn3c(nnc3-c3ccccc3Cl)SC2)cc1OC1CCCC1	3	-11	9	-6	.	.	.
CCOC(=O)[C@]12CCCC=C1N(CCCOC)C(=O)[C@@H]2CC(=O)NCC1CCCCC1	-3	.	9	.	.	.	.
O=[N+]([O-])c1ccc(NC(=S)N/C(=N/CS(=O)(=O)c2ccccc2)c2ccccc2)cc1	0	-22	-11	13*	0	7	1
COc1ccc(-c2coc3cc(O)ccc3c2=O)cc1	3	-83	-36	.	1	.	.
CCOC(=O)[C@@]12CCCC3=C1N(CCC3)C(=O)[C@H]2CC(=O)NCC1CCCCC1	1	.	4	.	.	.	.
COc1ccc(OCCNC(=O)/C=C/c2ccccc2)cc1	2	21	-11	-5	0	.	.
COC(=O)c1cc(S(=O)(=O)N2CCN(C(C)=O)CC2)cn1C	-5	.	-12	.	.	.	.
O=C(NCCOc1ccccc1)c1n[nH]c(=O)c2ccccc12	1	-32	-27	20*	3	1	0
SMILES	SMARCA2 act	NR2E3 ag-1	NR2F2 inh	GalR3 antag	NR2E3 ag-2	GalR3 conf	CNG parental
Cc1c2ccccc2cc[n+]1CCCS(=O)(=O)[O-]	-2	12	-5	1	1	.	.
CNC(=O)[C@H]1O[C@@H](n2cnc3c(NCc4cccc(I)c4)nc(Cl)nc32)[C@H](O)[C@@H]1O	-6	-6	-44	51*	-1	52*	-1
CCCn1nc(C(=O)NNC(=O)CCCOc2ccc(C)cc2)c2ccccc2c1=O	0	-25	10	86*	-2	90*	1
CC(C)=CCc1c2c(c3occ(-c4ccc(O)cc4)c(=O)c3c1O)C=CC(C)(C)O2	0	-21	-1	20*	5	24*	0
CCOc1ccc(-n2c(SCC(=O)Nc3cccc4ccccc34)nnc2-c2cccs2)cc1	-5	.	-12	.	.	.	.
COC(=O)COc1ccc(S(=O)(=O)NCc2ccncc2)cc1	-5	-21	23	96*	3	113*	-1
CCCCCc1ccc(-c2n[nH]c(=O)c3ccccc23)cc1	-2	.	-14	.	.	.	.
COc1cccc(-c2cc(C(=O)Nc3ccc(N(C)C(C)=O)cc3)c3cc(Br)ccc3n2)c1	-2	-23	-24	19*	-2	10	1.4*
CCOc1ccc(NC(=O)Cn2cncc2-c2ccc([N+](=O)[O-])cc2)cc1	1	-18	9	4	2	.	.
O=C(NC1CCC1)c1ccc(C#Cc2cccc(F)c2)cn1	-2	.	-37	.	.	.	.
O=C(O)CCc1ccc(-c2cccs2)n1CC(=O)Nc1ccccc1C(F)(F)F	-5	-15	19	15*	-1	-3	1
Cc1ccc(-c2nc3c(Cl)cc(C(F)(F)F)cn3c2Cc2ccccc2C(F)(F)F)cc1	-2	-10	-13	-5	.	.	.
CCOC(=O)c1cc(-c2ccccc2)n(CCC(=O)O)c1C	-3	-2	10	-3	2	.	.
C=CCN(CC#CC1=CCCCC1)Cc1ccc(OC)cc1OC	-2	.	3	.	.	.	.
COc1ccc(C)cc1NC(=O)c1ccc(NS(=O)(=O)c2cccc3cccnc23)cc1	0	28	14	51*	3	85*	0
COCCCNC(=O)C[C@H]1C[C@@]2(C(=O)OC)C(=C[C@H](C3CCCC3)O[C@@H]2C)N(Cc2ccc(Cl)cc2Cl)C1=O	-3	.	-8	.	.	.	.
CC(C)(C)N1C(=O)[C@H]2[C@@H](c3ccc(Br)cc3)N3C(=O)N(c4ccccc4)C(=O)[C@@]3(Cc3ccccc3)[C@H]2C1=O	2	5	14	.	1	2	-1
c1ccc2c(c1)oc1c(N3CCOCC3)ncnc12	3	-30	-15	1	6	.	.
